What all share (assay type): functional
The subject of experiment [1] is MDA-MB-231. Nature of the experiment: Growth inhibition of human MDA-MB-231 cells at 50 ug/ml after 24 hrs by MTT colorimetric assay. Particulars: MDA-MB-231, 24 h, read-out: GI. The method, boiled down: (§1)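 Cells kept in RPMI 1640 with 10% FBS, 1% L-glutamine and penicillin-streptomycin at 37 °C, 5% CO2, and harvested with trypsin-EDTA. Seeded at 4 × 10⁴ cells/well, grown 24 h, then exposed to compound for 24 h at 37 °C. Medium replaced with phenol red-free medium, MTT (2 mg/ml) added for 4 h, formazan dissolved in isopropanol, A492 read. Inhibition taken versus untreated control wells; mean ± SD of three independent experiments.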

Experiment [2] has as its system MCF7. The experiment can be described thus: Growth inhibition of human MCF7 cells at 50 ug/ml after 24 hrs by MTT colorimetric assay. Particulars: MCF7, 24 h, read-out: GI. The method, boiled down:
as §1

For experiment [3], the system named is MDA-MB-231. Nature of the experiment: Growth inhibition of human MDA-MB-231 cells at 25 ug/ml after 24 hrs by MTT colorimetric assay. Conditions: MDA-MB-231, 24 h, read-out: GI. The method, boiled down: as §1
The test system of experiment [4] is MCF7. The experiment can be described thus: Growth inhibition of human MCF7 cells at 25 ug/ml after 24 hrs by MTT colorimetric assay. Conditions: MCF7, 24 h, read-out: GI. The method, boiled down: as §1
The next experiment deals with T47D. The experiment can be described thus: Growth inhibition of human T47D cells at 25 ug/ml after 24 hrs by MTT colorimetric assay. Particulars: read-out: GI. The method, boiled down:
as §1

On to `O=C1OC[C@H](Cc2ccc3c(c2)OCO3)[C@H]1[C@H](O)c1ccc([N+](=O)[O-])cc1`, for which the results for the inhibition of growth at 50 µg/mL in the experiment with MDA-MB-231 [1] and in the experiment with MCF7 [2] were 20.1% and 17.9%, respectively. Further, the inhibition of growth at 25 µg/mL worked out at 17.9% with MDA-MB-231 [3] and 24.6% in the experiment with MCF7 [4].
For the molecule `O=C1OC[C@H](Cc2ccc3c(c2)OCO3)[C@H]1[C@H](O)c1ccccc1Cl`, the figures for the inhibition of growth at 50 µg/mL in the experiment on MDA-MB-231 [1] and in the experiment on MCF7 [2] were 47.3% and 7.5%, respectively. For the same molecule, the inhibition of growth at 25 µg/mL came out at 50.2% in the experiment on T47D, 34.8% in the experiment on MDA-MB-231 [3] and 15.8% in the experiment on MCF7 [4].
Taken in the same sequence, the figures for `O=C1OC[C@H](Cc2ccc3c(c2)OCO3)[C@H]1[C@@H](O)c1ccccc1Cl` were 26.4%, 31.9%, 52.9%, 19% and 8.5%.
In the same order, the values of `O=C1OC[C@H](Cc2ccc3c(c2)OCO3)[C@H]1Cc1ccccc1` are 36.2%, 46%, 61.9%, 26.2% and 17%.
As for `COc1ccc(C(O)[C@H]2C(=O)OC[C@@H]2Cc2ccc3c(c2)OCO3)cc1` (mixture of isomers), the figures for the inhibition of growth at 50 µg/mL with MDA-MB-231 [1] and in the experiment with MCF7 [2] were 48.8% and 22.4%, respectively. Besides, the inhibition of growth at 25 µg/mL amounted to 10.1% with MDA-MB-231 [3] and 42.7% in the experiment with MCF7 [4].
Take `COc1cccc(C(O)[C@H]2C(=O)OC[C@@H]2Cc2ccc3c(c2)OCO3)c1` (mixture of isomers): the inhibition of growth at 50 µg/mL worked out at 41.9% in the experiment on MDA-MB-231 [1] and 12.2% in the experiment on MCF7 [2]. Further, the results for the inhibition of growth at 25 µg/mL in the experiment on MDA-MB-231 [3] and in the experiment on MCF7 [4] were 14.5% and -3.8%, respectively.
For the molecule `COc1cc(C(O)[C@H]2C(=O)OC[C@@H]2Cc2ccc3c(c2)OCO3)cc(OC)c1OC` (mixture of isomers), the inhibition of growth at 50 µg/mL was determined as 10.2% in the experiment with MDA-MB-231 [1] and 37.7% in the experiment with MCF7 [2]. Further, the inhibition of growth at 25 µg/mL with T47D is 50.1%; in the experiment on MDA-MB-231 [3] it was -1.9%; in the experiment on MCF7 [4], 5.2%.
Consider `O=C1OC[C@H](Cc2ccc3c(c2)OCO3)[C@H]1C(O)c1ccc([N+](=O)[O-])cc1` (mixture of isomers), for which the inhibition of growth at 50 µg/mL stood at 29% in the experiment on MDA-MB-231 [1] and 38.8% with MCF7 [2]. Moreover, the inhibition of growth at 25 µg/mL stood at 22.5% in the experiment with MDA-MB-231 [3] and 7.2% in the experiment with MCF7 [4].
`O=C1OC[C@H](Cc2ccc3c(c2)OCO3)[C@H]1C(O)c1ccccc1[N+](=O)[O-]` (mixture of isomers): the inhibition of growth at 50 µg/mL is 35.1% with MDA-MB-231 [1] and -0.2% in the experiment with MCF7 [2]. Besides, the inhibition of growth at 25 µg/mL was found to be 38.1% with T47D, 7.9% in the experiment with MDA-MB-231 [3] and 21.9% in the experiment on MCF7 [4].
On to `COc1cccc2c1C(=O)c1c(O)c3c(c(O)c1C2=O)C[C@@](O)(C(=O)CO)C[C@@H]3O[C@H]1C[C@H](N)[C@H](O)[C@H](C)O1` [DOXORUBICIN], for which the inhibition of growth at 50 µg/mL was determined as 48.8% with MDA-MB-231 [1] and 31.8% in the experiment with MCF7 [2]. The inhibition of growth at 25 µg/mL came to 60% in the experiment with T47D, 57.9% in the experiment with MDA-MB-231 [3] and 54.6% with MCF7 [4].
As for `CC/C(=C(\c1ccccc1)c1ccc(OCCN(C)C)cc1)c1ccccc1` [TAMOXIFEN], the figures for the inhibition of growth at 50 µg/mL with MDA-MB-231 [1] and in the experiment with MCF7 [2] were 67.7% and 25%, respectively. Moreover, the inhibition of growth at 25 µg/mL in the experiment with T47D stood at 67.8%; in the experiment with MDA-MB-231 [3], 58.6%; in the experiment on MCF7 [4], 65.7%.

The values above are taken from ChEMBL document CHEMBL1629421, “Isochaihulactone analogues: synthesis and anti-proliferative activity of novel dibenzylbutyrolactones” (2010).
